Reference: ChEMBL document CHEMBL1148973, “Bioactive friedolanostanes and 11(10-->8)-abeolanostanes from the bark of Garcinia speciosa” (2004)

Experiments:
Assay type in all cases: functional
NCI-H460 = assay: Cytotoxicity against human NCI-H460 cells after 48 hrs by SRB assay; conditions: NCI-H460, 48 h
Method in brief: (§1)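 SRB growth-inhibition assay following the NCI screen protocol. Cells were kept adherent in RPMI-1640 with 5% heat-inactivated FBS and 2 mM glutamine at 37 °C under 5% CO2. Plating density was 1.5 × 10^5 cells/mL for MCF-7 and SF-268 and 7.5 × 10^4 cells/mL for NCI-H-460. Cells attached overnight, then received five concentrations (top 100 µM) for 48 h. Cells were fixed in situ, stained with SRB and the bound dye solubilised. GI50 was taken from dose-response curves. Doxorubicin served as positive control.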

MCF7 [1] = assay: Cytotoxicity against human MCF7 cells after 48 hrs by SRB assay; conditions: MCF7, 48 h; method in brief: as §1
SF-268 = assay: Cytotoxicity against human SF268 cells after 48 hrs by SRB assay; conditions: SF-268, 48 h; method in brief: as §1
MCF7 [2] = assay: Induction of apoptosis in human MCF7 cells assessed as fragmentation of genomic DNA at 19.2 uM after 48 hrs by TUNEL assay
Method in brief: (§2)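 MCF-7 cells were seeded at 1.5 × 10^5 cells/mL, grown 24 h at 37°, then exposed continuously for 48 h. Adherent and floating cells were harvested by trypsinisation, cytospun onto slides and fixed in 4% paraformaldehyde for 1 h at room temperature. DNA fragmentation was detected by fluorescein TUNEL with DAPI counterstain under fluorescence microscopy. Apoptotic percentage came from ≥400 cells over ≥5 random fields. Controls were untreated cells and 40 nM doxorubicin.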

MCF7 [3] = assay: Induction of apoptosis in human MCF7 cells assessed as fragmentation of genomic DNA at 15.5 uM after 48 hrs by TUNEL assay; method in brief: as §2
MCF7 [4] = assay: Induction of apoptosis in human MCF7 cells assessed as fragmentation of genomic DNA at 19.4 uM after 48 hrs by TUNEL assay; method in brief: as §2
MCF7 [5] = assay: Induction of apoptosis in human MCF7 cells assessed as fragmentation of genomic DNA at 15.3 uM after 48 hrs by TUNEL assay; method in brief: as §2
MCF7 [6] = assay: Induction of apoptosis in human MCF7 cells assessed as fragmentation of genomic DNA at 26 uM after 48 hrs by TUNEL assay; method in brief: as §2
MCF7 [7] = assay: Induction of apoptosis in human MCF7 cells assessed as fragmentation of genomic DNA at 0.043 uM after 48 hrs by TUNEL assay
MCF7 [8] = assay: Induction of apoptosis in human MCF7 cells assessed as fragmentation of genomic DNA at 22.3 uM after 48 hrs by TUNEL assay; method in brief: as §2

Structure (SMILES)	GI50 (NCI-H460) [µM]	GI50 (MCF7 [1]) [µM]	GI50 (SF-268) [µM]	Activity (MCF7 [2]) [%]	Activity (MCF7 [3]) [%]	Activity (MCF7 [4]) [%]	Activity (MCF7 [5]) [%]	Activity (MCF7 [6]) [%]	Activity (MCF7 [7]) [%]	Activity (MCF7 [8]) [%]
COC(=O)/C(C)=C/[C@H]1C[C@@H](C)[C@]2(C)[C@@H](C=C3C4=C(CC[C@]32C)[C@@]2(C)CC[C@@H](O)C(C)(C)[C@@H]2CC4)O1	30.4	19.2	29.7	2.97						
CC(=O)O[C@H]1CC[C@]2(C)C3=CC[C@]4(C)C([C@H](C)CC(=O)C[C@H](C)C(=O)O)=CC[C@@]4(C)[C@@H]3CC[C@H]2C1(C)C	22.1	15.5	30.6		5.33					
C[C@H](CC(=O)C[C@H](C)C(=O)O)C1=CC[C@@]2(C)[C@@H]3CC[C@H]4C(C)(C)[C@H](O)CC[C@]4(C)C3=CC[C@]12C	36.9	19.4	34.8			2.34				
COC(=O)/C(C)=C/[C@H]1C[C@@H](C)[C@]2(C)[C@@H](C=C3C4=C(CC[C@]32C)[C@@]2(C)CC[C@@H](OC(C)=O)C(C)(C)[C@@H]2CC4)O1	34.4	15.3	28.6				23.54			
COC(=O)/C(C)=C/[C@H](O)C[C@@H](C)[C@]1(C)CC(=O)C2=C3CC[C@H]4C(C)(C)[C@H](O)CC[C@]4(C)[C@H]3CC[C@]21C	42.7	26	44.7					26.36		
C/C(=C\CC[C@@H](C)[C@@]1(C)C[C@H]2O[C@]23[C@]1(C)CCC(=O)[C@@]31CC[C@H]2C(C)(C)[C@@H](O)CC[C@@]21C)C(=O)O	68.6	63.8	86.4							
COC(=O)[C@@H](C)CC(=O)C[C@@H](C)C1=CC[C@@]2(C)[C@@H]3CC[C@H]4C(C)(C)[C@@H](O)CC[C@]4(C)C3=CC[C@]12C	> 100	> 100	> 100							
C/C(=C\C=C/[C@@H](C)[C@@]1(C)C[C@H]2O[C@]23[C@]1(C)CCC(=O)[C@@]31CC[C@H]2C(C)(C)[C@@H](O)CC[C@@]21C)C(=O)O	70.3	69.6	95.7							
COc1cccc2c1C(=O)c1c(O)c3c(c(O)c1C2=O)C[C@@](O)(C(=O)CO)C[C@@H]3O[C@H]1C[C@H](N)[C@H](O)[C@H](C)O1 [DOXORUBICIN]	0.094	0.043	0.093						26.02	
COC(=O)/C(C)=C/[C@H](O)C[C@@H](C)[C@]1(C)CC=C2C3=C(CC[C@]21C)[C@@]1(C)CC[C@@H](O)C(C)(C)[C@@H]1CC3 [GARCIHOMBRONANES C]	37.9	22.3	38.6							17.36
